Assay results gathered from unrelated publications.
Each line is one published result; the experiments were not run side by side.
PIK3CA C420R: Phosphatidylinositol 4,5-bisphosphate 3-kinase catalytic subunit alpha isoform (PIK3CA, Homo sapiens, UniProt P42336, C420R)
PIK3CA E545A: Phosphatidylinositol 4,5-bisphosphate 3-kinase catalytic subunit alpha isoform (PIK3CA, Homo sapiens, UniProt P42336, E545A)
PIK3CA E542K: Phosphatidylinositol 4,5-bisphosphate 3-kinase catalytic subunit alpha isoform (PIK3CA, Homo sapiens, UniProt P42336, E542K)
PIK3CA: Phosphatidylinositol 4,5-bisphosphate 3-kinase catalytic subunit alpha isoform (PIK3CA, Homo sapiens, UniProt P42336)
PIK3CA M1043I: Phosphatidylinositol 4,5-bisphosphate 3-kinase catalytic subunit alpha isoform (PIK3CA, Homo sapiens, UniProt P42336, M1043I)
PIK3CA Q546K: Phosphatidylinositol 4,5-bisphosphate 3-kinase catalytic subunit alpha isoform (PIK3CA, Homo sapiens, UniProt P42336, Q546K)
PIK3CA I800L: Phosphatidylinositol 4,5-bisphosphate 3-kinase catalytic subunit alpha isoform (PIK3CA, Homo sapiens, UniProt P42336, I800L)
PIK3CA H1047L: Phosphatidylinositol 4,5-bisphosphate 3-kinase catalytic subunit alpha isoform (PIK3CA, Homo sapiens, UniProt P42336, H1047L)
PIK3CA H1047Y: Phosphatidylinositol 4,5-bisphosphate 3-kinase catalytic subunit alpha isoform (PIK3CA, Homo sapiens, UniProt P42336, H1047Y)
PIK3CA E545K: Phosphatidylinositol 4,5-bisphosphate 3-kinase catalytic subunit alpha isoform (PIK3CA, Homo sapiens, UniProt P42336, E545K)

Cc1c(NC(=O)c2cc(C(N)=O)nc3cc(F)ccc23)c(C(F)(F)F)nn1Cc1ccc(C(C)(C)C)cc1
remaining binding (PIK3CA C420R; cell-free assay, competition with immobilised ligand; 1 µM): 100%

CN1CCN(c2ccc(Nc3nccc(-c4cccc([N+](=O)[O-])c4)n3)cc2C(F)(F)F)CC1
remaining binding (PIK3CA E545A; binding; 10 µM): 58%

CN(C)c1ncc(F)c(-c2cnn3ncccc23)n1
remaining binding (PIK3CA E542K; binding; 1 µM): 69%

Cc1c(-c2ccccc2)oc2c(C(=O)OCCN3CCCCC3)cccc2c1=O
remaining binding (PIK3CA; cell-free assay, competition with immobilised ligand; 0.1 µM): 100%

O=C(NCCCC1CCCCC1)c1ccc(CNC(=O)c2cnn(-c3ccccc3)c2C(F)(F)F)cc1
remaining binding (PIK3CA M1043I; cell-free assay, competition with immobilised ligand; 0.1 µM): 68%

O=C(NCCCN1CCOCC1)c1ccc(Nc2nccc(-c3cc4ccccc4s3)n2)cc1
remaining binding (PIK3CA Q546K; binding, competition with immobilised ligand; 1 µM): 81%

N[C@@H]1CCN(c2nccc(-c3cnn4ncccc34)n2)C1
remaining binding (PIK3CA I800L; binding; 1 µM): 71%

CS(=O)(=O)N1CCCC(NC(=O)[C@H](CCC2CCCCC2)NC(=O)c2ccc(CNC(=O)c3cnc4ccccn34)cc2)C1 (stereo partly shown)
remaining binding (PIK3CA H1047L; cell-free assay, competition with immobilised ligand; 0.1 µM): 100%

O=C(c1ccc(Nc2nccc(-c3cc4ccccc4s3)n2)cc1)N1CCC(N2CCCC2)CC1
remaining binding (PIK3CA E545A; binding, competition with immobilised ligand; 1 µM): 100%

c1cncc(-c2cccc(Nc3nccc(NC4CCCCC4)n3)c2)c1
remaining binding (PIK3CA H1047Y; binding, competition with immobilised ligand; 10 µM): 89%

CN(C)c1nccc(-c2cnc3ncccn23)n1
remaining binding (PIK3CA H1047Y; binding; 1 µM): 50%

COc1ncc2cc3ccccc3nc2c1C#N
remaining binding (PIK3CA I800L; cell-free assay, competition with immobilised ligand; 5 µM): 86%

C[C@@H]1CCN(c2nccc(-c3cnn4ncccc34)n2)C1
remaining binding (PIK3CA M1043I; binding; 1 µM): 98%

Cc1nc(Cc2cccc(C(F)(F)F)c2)sc1-c1ccc(C(N)=O)nc1
remaining binding (PIK3CA C420R; cell-free assay, competition with immobilised ligand; 1 µM): 89%

CN(CCCC(F)(F)F)c1nccc(-c2cnn3ncccc23)n1
remaining binding (PIK3CA I800L; binding; 1 µM): 100%

C[C@@H](c1ccc(-n2cnc3c(N)ncnc32)cc1)N1CCc2nn(C)c(Cc3ccccc3)c2C1=O
remaining binding (PIK3CA H1047L; binding, competition with immobilised ligand; 0.1 µM): 63%

CCCOc1ccc([C@H]2[C@H](C(=O)O)[C@@H](c3ccc4c(c3)OCO4)CN2CC(=O)Nc2c(CC)cccc2CC)cc1
remaining binding (PIK3CA; cell-free assay, competition with immobilised ligand; 1 µM): 80%

Nc1ncc2c(n1)-c1c([nH]c3ccc(C#CC4CC4)cc13)CCCC2
remaining binding (PIK3CA E545A; binding, competition with immobilised ligand; 1 µM): 89%

CN(c1ccnc(CNc2nc(Nc3ccc4c(c3)CC(=O)N4)ncc2C(F)(F)F)n1)S(C)(=O)=O
remaining binding (PIK3CA E545K; cell-free assay, competition with immobilised ligand; 1 µM): 100%

COc1ccnn2ncc(-c3ccnc(N(C)C)n3)c12
remaining binding (PIK3CA C420R; binding; 1 µM): 78%

CNC(=O)[C@@H]1CC[C@@H](n2c(-c3ccc4cnccc4c3)nc3ccc(C(=O)NCc4cccc(C(N)=O)c4)cc32)C1
remaining binding (PIK3CA E545A; binding, competition with immobilised ligand; 1 µM): 89%

CCN1CCN(Cc2ccc(C(=O)Nc3ccc(C)c(Oc4ccc5c(c4)CC(=O)N5)c3)cc2C(F)(F)F)CC1
remaining binding (PIK3CA E542K; binding, competition with immobilised ligand; 1 µM): 100%

c1cnn2ncc(-c3ccnc(N4CCC45COC5)n3)c2c1
remaining binding (PIK3CA Q546K; binding; 1 µM): 63%

COc1cnc(Nc2cccc(S(N)(=O)=O)c2)nc1N1CCN(c2ccccc2)C(=O)C1
remaining binding (PIK3CA; binding, competition with immobilised ligand; 1 µM): 100%

O=C(NCCCN1CCOCC1)c1ccc(Nc2ncc(Cl)c(-c3ccc(Cl)s3)n2)cc1
remaining binding (PIK3CA E545K; binding, competition with immobilised ligand; 1 µM): 71%

C[C@H](c1cccc(C#N)c1)n1cc(Cl)cc(C(N)=O)c1=N
remaining binding (PIK3CA Q546K; cell-free assay, competition with immobilised ligand; 1 µM): 100%

O=C(Nc1c[nH]nc1C(=O)NC1CCNCC1)c1cc(F)cc(F)c1
remaining binding (PIK3CA H1047Y; binding, competition with immobilised ligand; 1 µM): 100%

COc1cnc(Nc2cccc(S(N)(=O)=O)c2)nc1N1CCN(c2ccccc2)CC1
remaining binding (PIK3CA E545K; binding, competition with immobilised ligand; 1 µM): 72%

O=C(c1ccc(Nc2ncc(Cl)c(-c3ccc(Cl)s3)n2)cc1)N1CCC(N2CCCC2)CC1
remaining binding (PIK3CA Q546K; binding, competition with immobilised ligand; 1 µM): 100%

CS(=O)(=O)CCNCc1ccc(-c2ccc3ncnc(Nc4ccc(OCc5cccc(F)c5)c(Cl)c4)c3c2)o1
remaining binding (PIK3CA; cell-free assay, competition with immobilised ligand; 0.1 µM): 98%

C=CC(=O)N1CCC(C(=O)NCC(=O)N2CCN(c3nc(-c4cnc(N)nc4C(F)F)nc(N4CCOCC4)n3)CC2)CC1
remaining binding (PIK3CA E545K; binding, competition with immobilised ligand; 1 µM): 0%

O=C(c1ccc(Nc2ncc(Cl)c(-c3cc4ccccc4s3)n2)cc1)N1CCC(N2CCCC2)CC1
remaining binding (PIK3CA I800L; binding, competition with immobilised ligand; 1 µM): 97%

O=C(N1CCS(=O)(=O)CC1)N1C[C@H](c2ccc(OC(F)(F)F)cc2)C[C@H](c2nc(C3CC3)no2)C1
remaining binding (PIK3CA Q546K; cell-free assay, competition with immobilised ligand; 1 µM): 83%

N#Cc1ccccc1CSc1nnc2c(n1)[nH]c1ccccc12
remaining binding (PIK3CA; binding, competition with immobilised ligand; 10 µM): 100%

O=C(NCC1CCOCC1)c1n[nH]cc1NC(=O)c1c(F)cccc1F
remaining binding (PIK3CA Q546K; binding, competition with immobilised ligand; 1 µM): 77%

CN1CCN(c2ccc(Nc3nccc(-c4ccccc4)n3)cc2C(F)(F)F)CC1
remaining binding (PIK3CA H1047L; binding; 10 µM): 55%

CN(C)c1nccc(-c2cnn3ncccc23)n1
remaining binding (PIK3CA E545K; binding; 1 µM): 83%
